Laboratory results from ChEMBL document CHEMBL3352362, “Discovery of a novel, first-in-class, orally bioavailable azaindole inhibitor (VX-787) of influenza PB2” (J Med Chem, 2014).

How the values were obtained:
[1] = molecular target: Polymerase basic protein 2 (Influenza A virus (strain A/Puerto Rico/8/1934 H1N1), UniProt P03428); experiment: Binding affinity to influenza A virus (A/Puerto Rico/8/1934(H1N1)) PB2 by competition binding fluorescence polarization (FP) assay
Method in brief: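 Fluorescence polarization competition binding assay measuring affinity for the cap-binding domain of the PB2 subunit.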

Influenza A virus [2] = experiment: Antiviral activity against Influenza A virus (A/Puerto Rico/8/1934(H1N1)) infected in MDCK cells assessed as cell protection after 72 hrs by cytopathic effect assay; type: functional, organism-based
Method in brief: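 MDCK cells incubated with test compound and influenza A virus for 72 h (3-day CPE format). Cell viability read by an ATP end point. EC50 is the concentration giving 50% cell protection; mean of N = 3 or greater.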

Influenza A virus [3] = experiment: Antiviral activity against Influenza A virus (A/Puerto Rico/8/1934(H1N1)) infected in cells assessed as reduction in multiplication of virus-specific RNA molecules using branched-chain DNA; type: functional
Method in brief: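 Viral RNA replication in infected cells quantified by the bDNA QuantiGene method with strand-specific probes for positive- or negative-strand RNA. EC90 is the compound concentration giving viral RNA levels equal to 10% of control wells.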

[4] = Half life in rat at 3 mg/kg, iv; type: ADME, organism-based; parameters: dose 3 mg/kg, route intravenous; settings: in vivo
[5] = Cmax in rat at 3 mg/kg, po; type: ADME, organism-based; parameters: dose 3 mg/kg, route oral; settings: in vivo
[6] = AUC in rat at 3 mg/kg, po; type: ADME, organism-based; parameters: dose 3 mg/kg, route oral; settings: plasma
[7] = Clearance in rat at 3 mg/kg, iv; type: ADME, organism-based; parameters: dose 3 mg/kg, route intravenous; settings: in vivo
[8] = AUC in mouse at 30 mg/kg; type: ADME, organism-based; parameters: dose 30 mg/kg; settings: plasma
[9] = Oral bioavailability in rat at 3 mg/kg; type: ADME, organism-based; settings: in vivo
[10] = Cmax in mouse at 30 mg/kg; type: ADME, organism-based; parameters: dose 30 mg/kg; settings: in vivo

Sequence of Polymerase basic protein 2 (P03428 whole entry, the tested form may be a part): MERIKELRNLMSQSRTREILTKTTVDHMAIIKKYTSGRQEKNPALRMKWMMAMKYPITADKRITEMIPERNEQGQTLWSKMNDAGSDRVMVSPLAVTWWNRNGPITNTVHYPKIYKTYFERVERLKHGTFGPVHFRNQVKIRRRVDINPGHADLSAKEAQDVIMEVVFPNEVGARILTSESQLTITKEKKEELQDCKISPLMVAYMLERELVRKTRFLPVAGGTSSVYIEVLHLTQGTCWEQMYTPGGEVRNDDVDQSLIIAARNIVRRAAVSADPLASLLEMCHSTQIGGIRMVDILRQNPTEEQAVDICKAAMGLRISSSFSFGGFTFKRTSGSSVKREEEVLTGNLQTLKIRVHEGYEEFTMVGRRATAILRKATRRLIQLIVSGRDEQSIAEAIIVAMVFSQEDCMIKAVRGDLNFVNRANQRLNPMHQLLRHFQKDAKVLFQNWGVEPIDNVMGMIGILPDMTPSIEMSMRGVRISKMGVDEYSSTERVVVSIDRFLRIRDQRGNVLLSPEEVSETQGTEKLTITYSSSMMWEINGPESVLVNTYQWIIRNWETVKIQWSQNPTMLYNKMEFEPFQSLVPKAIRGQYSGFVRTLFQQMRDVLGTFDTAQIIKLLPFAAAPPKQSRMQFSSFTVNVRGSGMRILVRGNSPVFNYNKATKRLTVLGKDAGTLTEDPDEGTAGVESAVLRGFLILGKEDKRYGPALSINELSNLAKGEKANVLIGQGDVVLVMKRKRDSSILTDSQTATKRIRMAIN

Compound	Kd [1] [nM]	EC50 (Influenza A virus [2]) [nM]	EC90 (Influenza A virus [3]) [nM]	half-life [4] [h]	Cmax [5] [ng/mL]	AUC [6] [ng·h/mL]	clearance [7] [mL/min/kg]	AUC [8] [ng·h/mL]	bioavailability [9] [%]	Cmax [10] [ng/mL]
CC(=O)N1CCC[C@H](CNc2nc(-c3c[nH]c4ncc(Cl)cc34)ncc2F)C1	300	400	540	–	–	–	–	–	–	–
N[C@H]1CCCC[C@@H]1Nc1nc(-c2c[nH]c3ncc(Cl)cc23)ncc1F	90	620	2480	–	–	–	–	–	–	–
N[C@@H]1CCCC[C@H]1Nc1nc(-c2c[nH]c3ncc(Cl)cc23)ncc1F	4900	> 20000	–	–	–	–	–	–	–	–
O=C(O)[C@H]1C2CCC(CC2)[C@@H]1Nc1nc(-c2c[nH]c3ncc(Cl)cc23)ncc1F	< 5	1	1	3.9	30	300	32	10000	24	3700
CC(O)C(=O)N[C@@H]1CCC[C@H](Nc2nc(-c3c[nH]c4ncc(Cl)cc34)ncc2F)C1 (stereo partly drawn)	400	86	240	–	–	–	–	–	–	–
Cn1cncc1C(=O)N[C@@H]1CCC[C@H](Nc2nc(-c3c[nH]c4ncc(F)cc34)ncc2F)C1	90	2	5	2	600	3700	22	19000	100	13000
O=C(O)[C@H]1CCCC[C@@H]1Nc1nc(-c2c[nH]c3ncc(Cl)cc23)ncc1F (racemic)	< 2	134	187	1	30	200	16	–	7	–
CN(C)c1cnc2[nH]cc(-c3ncc(F)c(N[C@H]4CCC[C@@H](NC(=O)N5CCOCC5)C4)n3)c2c1	–	1260	> 3000	–	–	–	–	–	–	–
Cn1cncc1C(=O)N[C@@H]1CCC[C@H](Nc2nc(-c3c[nH]c4ncc(Cl)cc34)ncc2F)C1	20	2	3	–	–	–	–	–	–	–
NC(=O)[C@H]1CCCC[C@@H]1Nc1nc(-c2c[nH]c3ncc(Cl)cc23)ncc1F (racemic)	30	–	3130	–	–	–	–	–	–	–
CC(=O)N[C@@H]1CCC[C@H](Nc2nc(-c3c[nH]c4ncc(Cl)cc34)ncc2F)C1	70	36	25	–	–	–	–	–	–	–
Fc1cnc(-c2c[nH]c3ncc(Cl)cc23)nc1NC1CCCCC1	300	1640	2370	–	–	–	–	–	–	–
O=C(CN1CCOCC1)N[C@@H]1CCC[C@H](Nc2nc(-c3c[nH]c4ncc(Cl)cc34)ncc2F)C1	200	100	380	–	–	–	–	–	–	–
Cc1cnc2[nH]cc(-c3ncc(F)c(N[C@H]4CCC[C@@H](NC(=O)N5CCOCC5)C4)n3)c2c1	–	10	13	–	–	–	78	–	–	–
O=C(N[C@@H]1CCC[C@H](Nc2nc(-c3c[nH]c4ncc(C(F)(F)F)cc34)ncc2F)C1)N1CCOCC1	–	3	3	–	–	–	81	–	–	–
O=C(O)[C@H]1[C@H]2CC[C@H](C2)[C@@H]1Nc1nc(-c2c[nH]c3ncc(Cl)cc23)ncc1F (racemic)	< 2	< 2	6	–	–	–	–	–	–	–
Fc1cnc(-c2c[nH]c3ncc(Cl)cc23)nc1NC1CCCNC1 (stereo not drawn)	–	1870	–	–	–	–	–	–	–	–
O=C(N[C@@H]1CCC[C@H](Nc2nc(-c3c[nH]c4ncccc34)ncc2F)C1)N1CCOCC1	–	98	200	–	–	–	–	–	–	–
CC(=O)c1cnc2[nH]cc(-c3ncc(F)c(N[C@H]4CCC[C@@H](NC(=O)N5CCOCC5)C4)n3)c2c1	–	> 10000	> 3000	–	–	–	–	–	–	–

Compound	Kd [1] [nM]	EC50 (Influenza A virus [2]) [nM]	EC90 (Influenza A virus [3]) [nM]	half-life [4] [h]	Cmax [5] [ng/mL]	AUC [6] [ng·h/mL]	clearance [7] [mL/min/kg]	AUC [8] [ng·h/mL]	bioavailability [9] [%]	Cmax [10] [ng/mL]
CN(C)C(=O)N[C@@H]1CCC[C@H](Nc2nc(-c3c[nH]c4ncc(F)cc34)ncc2F)C1	400	2	6	–	–	–	–	–	–	–
OC[C@H](O)CN1CCC[C@H](Nc2nc(-c3c[nH]c4ncc(Cl)cc34)ncc2F)C1	400	270	360	2.3	–	–	56	6500	–	1200
C[C@]1(C(=O)O)CCCC[C@@H]1Nc1nc(-c2c[nH]c3ncc(F)cc23)ncc1F	< 2	18	140	–	–	–	–	–	–	–
COCCC(=O)N1CCC[C@H](Nc2nc(-c3c[nH]c4ncc(Cl)cc34)ncc2F)C1	100	13	320	0.7	–	–	88	–	–	–
C[C@H](Nc1nc(-c2c[nH]c3ncc(Cl)cc23)ncc1F)C(=O)N(C)C	100	510	1130	–	–	–	–	–	–	–
CS(=O)(=O)N1CCCC[C@@H]1CNc1nc(-c2c[nH]c3ncc(Cl)cc23)ncc1F	100	660	540	0.4	–	–	152	–	–	–
CCc1cnc2[nH]cc(-c3ncc(F)c(N[C@H]4CCC[C@@H](NC(=O)N5CCOCC5)C4)n3)c2c1	–	25	260	–	–	–	–	–	–	–
COCC[C@]1(C(=O)O)CCCC[C@@H]1Nc1nc(-c2c[nH]c3ncc(Cl)cc23)ncc1F (racemic)	9	18	90	–	–	–	–	–	–	–
Fc1cnc(-c2c[nH]c3ncc(Cl)cc23)nc1NC1CCCC1	700	> 20000	> 10000	–	–	–	–	–	–	–
NC(=O)CN1CCC[C@H](Nc2nc(-c3c[nH]c4ncc(Cl)cc34)ncc2F)C1	80	81	20	–	–	–	182	–	–	–
O=C(N[C@@H]1CCC[C@H](Nc2nc(-c3c[nH]c4ncc(Cl)cc34)ncc2F)C1)N1CCOCC1	500	2	5	–	–	–	59	–	–	–
CC(=O)N[C@H]1CCCC[C@@H]1Nc1nc(-c2c[nH]c3ncc(Cl)cc23)ncc1F	100	44	1460	–	–	–	–	–	–	–
C[C@]1(C(=O)O)CCCC[C@@H]1Nc1nc(-c2c[nH]c3ncc(Cl)cc23)ncc1F (racemic)	< 2	11	59	3.2	200	2200	24	2400	82	1300
O=C(NC1CCOCC1)N[C@@H]1CCC[C@H](Nc2nc(-c3c[nH]c4ncc(F)cc34)ncc2F)C1	400	60	160	–	–	–	–	–	–	–
COc1cnc2[nH]cc(-c3ncc(F)c(N[C@H]4CCC[C@@H](NC(=O)N5CCOCC5)C4)n3)c2c1	–	95	170	–	–	–	–	–	–	–
COCC(=O)N[C@@H]1CCC[C@H](Nc2nc(-c3c[nH]c4ncc(F)cc34)ncc2F)C1	200	45	90	–	–	–	–	–	–	–
O=C(O)[C@H]1[C@@H]2CC[C@@H](C2)[C@@H]1Nc1nc(-c2c[nH]c3ncc(Cl)cc23)ncc1F (racemic)	< 2	8	21	–	–	–	–	–	–	–
COCC(=O)N[C@@H]1CCC[C@H](Nc2nc(-c3c[nH]c4ncc(Cl)cc34)ncc2F)C1	70	44	20	–	–	–	–	–	–	–
O=C(N[C@@H]1CCC[C@H](Nc2nc(-c3c[nH]c4ncc(F)cc34)ncc2F)C1)N1CCOCC1	400	4	12	1.7	200	1100	22	180000	46	18200
